From PubChem BioAssay
A number with no mark means an inactive call. Records with an inconclusive call do not appear. Active and inactive are the calls of the source.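 How the source made its calls, unless noted: active means growth inhibition above 25% in both replicates, a cutoff set 3 SD above the mean; inconclusive means above 25% in only one replicate; inactive means the rest.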

Experiments:
[1] = S. cerevisiae growth inhibition in permissive medium (OD615), pilot counter-assay for S. cerevisiae lifespan shortening project, permissive growth control (AID 705); details: OD615, 24 h, at 10 µM, hits give high values
Method in brief: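 Timing: 24 h exposure, 30 °C / Material: Saccharomyces cerevisiae strain carrying genetically modified DeaD replicative-lifespan system / Signal: OD at 615 nm / Compound: 10 µM single dose, 0.25% DMSO / Medium: SC raffinose/galactose permissive medium / Evaluation: reduction in yeast growth (OD615)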

[2] = S. cerevisiae growth inhibition in restrictive medium, OD615, pilot screen, restrictive growth control, yeast lifespan reduction project (AID 706;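 active means growth inhibition above a set limit, 3 SD over mean compound inhibition, in both replicates, cut at about 43% in these data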;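 further: modified DeaD lifespan yeast strain shifted to restrictive glucose medium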); details: OD615, 48 h, at 10 µM, hits give high values
Method in brief: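 System: Engineered S. cerevisiae DeaD strain | Detection: OD615 | Buffer or medium: CSMM-D glucose medium | Doses: 10 µM compound, 0.25% DMSO | Timing: 4 h pre-growth plus 48 h compound exposure, 30 °C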

[3] = doxorubicin toxicity protection in MRP-1 cells – H69AR cells, CellTiter-Glo, duplicate, MRP-1 activator project, pilot screen (AID 807;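 active means viability increase at or above a cutoff of the median across tested compounds plus 3 SD, cut at about 8.5% in these data, passing the limit was not always enough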;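 further: compound pretreatment 18-22 h then 72 h combined with doxorubicin; 0% = doxorubicin alone and 100% = vehicle without doxorubicin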); details: H69AR viability with doxorubicin, CellTiter-Glo luminescence; at 10 µM; hits give high values
[4] = viability of HCT116 without oncogenic beta-catenin – human colon tumor cells, pilot screen (AID 823;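 active means cell viability at or below a set limit in both duplicate runs, the limit being the all-compound median minus 4 SD, cut at about 23% in these data, passing the limit was not always enough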;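 further: 0% = wells killed by 20 µM Hyamine and 100% = untreated DMSO cell wells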); details: HCT116 beta-catenin knockout viability, CellTiter-Glo, 60 h; at 10 µM; hits give low values
[5] = viability of PTEN-null HCT116 cells – cell-based, HCT116 clonal line, CellTiter-Glo, pilot screen (AID 824;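 active means viability at or below 27.92% in each of two runs, the all-compound median minus 4 SD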;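 further: 0% = 20 µM Hyamine control and 100% = vehicle cell control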); details: HCT116 PTEN-deleted viability, 60 h, at 10 µM, hits give low values
[6] = RAM pathway blockade in budding yeast – dse1pr::URA3 reporter, 5-FOA selection, pilot screen (AID 869;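 active means inhibition over a set limit, the all-compound mean plus 3 SD, in both replicate runs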;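 further: 0% = DMSO wells with no growth and 100% = 10 µM 1-NA-PP1 with full growth; RAM network block rescues cells from 5-FOA so hits raise OD615 growth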); details: S. cerevisiae dse1pr::URA3 5-FOA growth, OD615, 2 d; at 10 µM; hits give high values; strain carries analog-sensitive mutant Cbk1 kinase

Structure (SMILES) | growth inhibition [1] [%] | growth inhibition [2] | viability increase [3] [%] | viability [4] | viability [5] [%] | inhibition [6] [%]
CC(C)Oc1ccc(NC(=O)Oc2ccccc2)cc1 | -4.28 | -8.55% | -0.53 | 97.4% | 96.8 | 2.38
COc1ccc(-c2nc(CS(=O)CC(=O)NCc3ccc4c(c3)OCO4)c(C)o2)cc1 (centres undefined) | 4.12 | 14.1% | -1.69 | 94.7% | 91.1 | 2.02
COC(=O)C1=C(N)N(c2ccc(F)cc2)C2=C(C(=O)CCC2)C1c1ccc2c(c1)OCO2 (centres undefined) | -6.41 | -5.16% | -0.72 | 84.9% | 86 | 3.19
COc1ccc(-c2cc(CCCC(=O)NCc3ccccn3)no2)cc1 | -5.78 | 8.54% | -1.34 | 98.8% | 97.8 | 1.08
N#CCCN1CCN(C(=S)c2ccc(-c3cccc(Cl)c3)o2)CC1 | -12.9 | 22.7% | -0.32 | 76.9% | 83 | 1.51
COc1ccc(NC(=O)c2nnn(Cc3ccc(SC)cc3)c2N)c(OC)c1 | -1.88 | -10.7% | -0.11 | 100% | 93.1 | 4.42
CCOC(=O)CSc1nc2c(c(=O)n(C)c(=O)n2C)n1Cc1ccccc1F | -8.61 | 2.55% | 0.38 | 95.9% | 93.6 | 2
CCCCN(C)CCCNC(=O)Cn1c(=O)sc2ccccc21 | -8.58 | -10.9% | -3.13 | – | 97.5 | 1.33
CCOC(=O)c1ccc(NC(=O)c2cc3ccccc3o2)cc1 | -5.56 | -8.95% | 1.54 | 86.2% | 86.6 | 1
Cc1cccc(N2CCN(C(=O)c3cc4c(=O)n(C)c5ccccc5c4n3C)CC2C)c1 (centres undefined) | -3.86 | 3.15% | -4.81 | – | – | 1.81
Cc1ccc(-c2nc3cnccn3c2Nc2ccc3c(c2)OCCO3)o1 | -11.4 | -5.81% | -5.2 | 92.4% | – | 1.19
COc1cc2c(cc1OC)C(C)N(C(=O)c1cc3ccccc3o1)CC2 (centres undefined) | -11.9 | 10.2% | -3.13 | 37.3% | 42.7 | 1.52
O=S1(=O)C=C(SCCN2CCCCC2)c2ccccc21 | -4.08 | -20.4% | -7.06 | 61.6% | 66.9 | 1.29
Cc1noc(/C=C/N(C)C)c1S(=O)(=O)N1CCCC(C(=O)NCc2ccc(F)cc2)C1 (centres undefined) | -4.61 | -8.86% | – | 90.1% | 85.8 | –
O=C(NCc1ccc2c(c1)OCO2)c1nnc(Cc2ccc(F)cc2)o1 | -1.76 | 9.91% | 0.87 | 105% | 97.1 | 3.56
CCN(CC)S(=O)(=O)c1cc(-c2nnc(-c3ccc(Br)cc3)o2)ccc1Cl | -10.3 | -14.6% | 1.36 | – | 41.7 | 2.41
O=C1c2ccccc2C(Nc2ccc(S(=O)(=O)N3CCOCC3)cc2)N1c1cccnc1 (centres undefined) | -3.45 | -1.27% | -0.92 | 102% | 97 | -0.33
C(=C\c1ccccc1)/CN1CCN(c2ncnc3c2oc2ccccc23)CC1 | -2.64 | -6.73% | -3.8 | – | – | 1.36
COc1ccc(Nc2nc(N)nc(CN3CCC(Cc4ccccc4)CC3)n2)cc1 | 6.83 | -0.085% | -6.58 | – | 35.8 | 0.1
O=C(Cn1cc2c(n1)CCCC2)NCc1ccccn1 | -2.39 | 2.25% | -0.85 | 104% | 106 | 0.72
Cn1c(=O)oc2cc(S(=O)(=O)N3CCC(C(=O)NCC4COc5ccccc5O4)CC3)ccc21 (centres undefined) | -17.2 | -19.6% | 0.66 | 103% | 96.8 | 3.92

Structure (SMILES) | growth inhibition [1] [%] | growth inhibition [2] | viability increase [3] [%] | viability [4] | viability [5] [%] | inhibition [6] [%]
Brc1ccc(Oc2nnnn2-c2ccccc2)cc1 | -5.57 | -3.68% | 0.29 | 95.3% | 88.9 | 1.51
COc1ccc(N(CC(=O)NCCSc2ccccn2)S(C)(=O)=O)cc1Cl | -5.09 | -6.72% | -3.81 | – | 97.3 | 1.44
Cc1c(/C=N/n2cnnc2)c2ccccc2n1CCOc1ccc(Cl)cc1 | 3.74 | 17.6% | -4.25 | – | 90 | 4.12
Brc1ccccc1-c1nnc(CSc2nnc3sc4ccccc4n23)o1 | 16.1 | 64.8% (active) | -3.18 | 96.1% | 91.7 | 2.15
CCOC(=O)c1ccc(NC(=O)c2ccc(C)c(S(=O)(=O)N3CCOCC3)c2)cc1 | -7.03 | -5.64% | -3.41 | 12.8% (active) | – | 0.87
CC(C)n1c(C(=O)OCC(=O)NCc2ccc3c(c2)OCO3)cc2sccc21 | -10.2 | -12.8% | -6.26 | 53.4% | – | 2.71
N#CC1=C2SCN(c3ccccc3)CN2C(=O)CC1c1ccccc1Cl (centres undefined) | 6.17 | – | -5.58 | 97.2% | 82.5 | 2.58
N#CCSc1n[nH]c2nc3c(c(=O)n12)C1(CCCC1)Cc1ccccc1-3 | -1.95 | 28% | 4.21 | 102% | – | 2.08
COc1ccc(C(=O)/C=C/Nc2cc(C)on2)cc1 | -11.9 | -11.9% | -0.71 | – | 97 | –
C=CCn1c(SCc2cc(=O)n3ccsc3n2)nc2scc(C3CC3)c2c1=O | -3.27 | -5.57% | -3.7 | – | 91.8 | 2.79
COc1cc2[nH]c(=O)n(Cc3ccc(C(=O)NCC4CCCO4)cc3)c(=O)c2cc1OC (centres undefined) | -14.9 | -17.9% | -3.55 | 90.2% | – | 3.56
COC(=O)c1c(-c2ccc(F)cc2)csc1NC(=O)c1ccco1 | -27.6 | 0.595% | 1.29 | 78.5% | – | 1.12
C=C(C)Cn1c(SCC(=O)O)nnc1-c1ccc(C(C)(C)C)cc1 | -15.7 | -4.97% | 0.28 | – | 101 | 1
CSc1nc(NCCOCCO)c2sc3nc(-c4ccco4)c4c(c3c2n1)CCC4 | -7.22 | 0.84% | -4.7 | 81.3% | – | 1.51
COc1cc(C2CC(=O)c3c([nH]c(C(=O)OCCOC(C)C)c3C)C2)cc(OC)c1OC (centres undefined) | -15.2 | -28.2% | -2.78 | – | 42.7 | 1.85
CCNC(=O)CCn1nc(-c2ccc(Cl)cc2)c2ccccc2c1=O | -10.9 | -10.1% | -5.74 | 49.5% | – | 0.575
COc1ccc(C)cc1NC(=O)CSc1nnc(-c2ccccn2)n1Cc1ccco1 | -2.92 | 7.74% | -2.4 | 95.7% | 88.2 | 1
COC(=O)c1c(NC(=O)C2CC2)sc2c1CCCC2 | 4.15 | 17% | -4.82 | 95.1% | 81.7 | 1.37
COC(=O)CNc1c(-c2ccccn2)nc2ccc(Br)cn12 | -20.4 | 10.8% | -2.57 | 89.2% | – | 0.175
O=C(CCCCn1c(=O)[nH]c2ccsc2c1=O)NCC1CCCO1 (centres undefined) | 2.62 | -0.86% | -3.45 | 97.1% | – | 1.61
